Most compounds without a hit are left out; they make up all but 2.3% or so of the library.
TRPC4 act = TRPC4 (mouse) channel activation. 310,000 compounds, 0.49% hits. Q9QUQ5. B-score at 10 µM. HEK293 TRPC4beta/mu-opioid, Fluo4 calcium fluorescence; stronger effect = higher value;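 active = B-score above 5 SD of library B-scores, and initial fluorescence ratio not above library mean plus 5 SD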;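 also: positive B-score marks a calcium rise read as TRPC4 activation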
Target sequence (Q9QUQ5 whole entry, looked up): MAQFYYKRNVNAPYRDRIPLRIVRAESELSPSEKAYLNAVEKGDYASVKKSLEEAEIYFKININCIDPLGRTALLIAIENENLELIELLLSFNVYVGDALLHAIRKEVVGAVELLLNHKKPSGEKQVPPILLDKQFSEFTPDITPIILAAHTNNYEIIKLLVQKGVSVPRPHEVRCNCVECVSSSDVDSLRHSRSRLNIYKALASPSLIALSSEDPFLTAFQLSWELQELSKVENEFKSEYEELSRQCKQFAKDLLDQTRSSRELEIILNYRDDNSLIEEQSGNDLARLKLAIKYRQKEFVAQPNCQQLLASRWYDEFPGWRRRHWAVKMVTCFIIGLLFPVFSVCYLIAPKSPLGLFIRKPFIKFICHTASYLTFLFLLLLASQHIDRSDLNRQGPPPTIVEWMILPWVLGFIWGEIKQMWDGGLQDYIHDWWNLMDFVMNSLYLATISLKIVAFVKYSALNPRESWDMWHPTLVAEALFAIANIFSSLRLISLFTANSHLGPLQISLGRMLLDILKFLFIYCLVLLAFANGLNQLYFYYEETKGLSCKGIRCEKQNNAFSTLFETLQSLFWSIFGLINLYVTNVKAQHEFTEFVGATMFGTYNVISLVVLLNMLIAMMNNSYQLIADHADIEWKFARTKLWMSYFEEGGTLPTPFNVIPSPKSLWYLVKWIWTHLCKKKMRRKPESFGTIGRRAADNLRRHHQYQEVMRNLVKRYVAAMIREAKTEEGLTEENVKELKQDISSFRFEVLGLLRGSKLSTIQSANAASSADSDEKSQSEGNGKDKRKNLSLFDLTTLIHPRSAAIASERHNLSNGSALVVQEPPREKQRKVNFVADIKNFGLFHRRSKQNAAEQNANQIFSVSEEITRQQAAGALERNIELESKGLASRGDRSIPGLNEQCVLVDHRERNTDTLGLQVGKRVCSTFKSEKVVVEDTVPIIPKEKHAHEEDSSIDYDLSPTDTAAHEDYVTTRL
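Test system: HEK293 cells stably co-expressing mouse TRPC4beta and mu-opioid receptor | Schedule: Fluo4 dye loading 45 min at room temperature, 110 s recording | Measured by: Kinetic Fluo4 calcium fluorescence, 5 s baseline at 1 Hz | Evaluation: B score of integrated ratio | Controls: Buffer (low) and maximal DAMGO (high)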
TRPC6 act = activators of mouse TRPC6 channel; Q61143; HEK293-TRPC6 membrane potential dye fluorescence; stronger effect = higher value; B-score at 10 µM; 310,000 compounds, 0.13% hits; AID 2550;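 active = B-score of the integrated fluorescence ratio above library mean plus 3 SD, and starting fluorescence ratio within library mean plus 5 SD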;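 also: higher score means more depolarization so channel activation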
TRPC6 inhibitor = blocks the mouse TRPC6 cation channel. Q61143. HEK293-TRPC6, membrane potential dye, ACh-evoked depolarization; stronger effect = lower value. B-score at 10 µM. 310,000 compounds, 1.1% hits. AID 2553;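 active = B-score under library mean minus 3 SD, initial fluorescence not abnormally high, positive integrated signal ratio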;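 also: B-score derived from integrated fluorescence ratio over the kinetic read; more negative B-score means stronger inhibition of depolarization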
TRPC4 block = TRPC4 (mouse) channel inhibition; Q9QUQ5; HEK293 TRPC4beta/mu-opioid, DAMGO-evoked Fluo4 calcium flux; stronger effect = lower value; B-score at 10 µM; 300,000 compounds, 0.39% hits; AID 2247;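 active = B-score over 3 SD under the library average, no early fluorescence shift, positive overall ratio signal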
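Assay system: HEK293 cells with stable TRPC4beta plus mu-opioid receptor expression; Probe or stimulus: DAMGO in two steps, submaximal then maximal; Dosing: single-point compound dosing; Measured by: Fluo4 calcium-dye fluorescence, kinetic read; Read-out basis: B score from integrated Fluo4 fluorescence ratio.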
TRPC4 PAM = TRPC4 (mouse) allosteric potentiation | Q9QUQ5 | HEK293 TRPC4beta/mu-opioid, DAMGO EC20, Fluo-4 Ca2+ flux; stronger effect = higher value | B-score at 10 µM | 310,000 compounds, 0.42% hits | AID 2227;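 active = B-score of calcium response area above 5 SD of library B-scores, with initial fluorescence ratio within 5 SD of library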;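 also: B-score of integrated fluorescence ratio over time as area under calcium response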
TRPC4 sel inh 2 = second selectivity test of TRPC6 inhibitors: effect on mouse TRPC4. AID 2776. shares compounds with TRPC6 inhibitor. 920 compounds, 42% hits. HEK293 TRPC4/MOR, membrane potential dye fluorescence; channel activated by saturating DAMGO dose. inhibition, % at 10 µM;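 active = compounds whose fluorescence signal differed from control wells by over 3 SD, either direction, in both duplicate plates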
TRPC4 spec = mouse TRPC4 off-target activity of TRPC6 inhibitors; shares compounds with TRPC6 inhibitor; activity change, negative = inhibition, % at 10 µM; HEK293 TRPC4/mu-opioid, membrane potential fluorescence; AID 2777; 920 compounds, 61% hits;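 active = rise or fall in signal beyond 3 SD of buffer-only wells in both replicate plates, either sign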;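 also: integrated kinetic ratio of fluorescence range over baseline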
HEK293 MPD ctr 2-1 = second counter-screen for TRPC6 inhibitors: parental HEK293 cells; shares compounds with TRPC6 inhibitor; parental HEK293 membrane potential dye fluorescence; maximal acetylcholine challenge after compound addition; signal change vs control, % at 10 µM; 920 compounds, 31% hits; AID 2779;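 active = membrane potential signal moving either way by over 3 SD of the maximum-effect control, in both duplicate plates, meaning non-specific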
HEK293 MPD ctr-1 = counter-screen for TRPC6 inhibitors: effect in parental HEK293 cells; shares compounds with TRPC6 inhibitor; parental HEK293 membrane potential dye fluorescence; membrane potential signal change, % at 10 µM; 920 compounds, 60% hits;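 active = membrane potential signal shifting up or down by more than 3 SD of buffer-only wells, on both duplicate plates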
HEK293 MPD ctr-2 = parental HEK293 nonspecific activity of TRPC6 modulators | shares compounds with TRPC6 inhibitor | membrane potential dye fluorescence | membrane potential signal change, % at 10 µM | 2,400 compounds, 51% hits | AID 488924;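 active = membrane potential signal moves up or down beyond 5 SD from buffer-only wells, on both duplicate plates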
HEK293 MPD ctr 2-2 = second counter-screen for TRPC6 modulators: effect in parental HEK293 cells; shares compounds with TRPC6 inhibitor; membrane potential dye fluorescence; after compound, maximal acetylcholine stimulation; inhibition, % at 10 µM; 2,400 compounds, 14% hits; AID 488926;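 active = membrane potential signal drops by more than 5 SD from the mean control signal, in both duplicate plates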;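 also: plate controls were acetylcholine ECmax control wells for no effect and buffer only wells for full effect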
TRPC4/MOR mod = tests whether TRPC6 modulators also affect mouse TRPC4 | shares compounds with TRPC6 inhibitor | HEK293 TRPC4/mu-opioid, membrane potential fluorescence | percent change from control (negative = decrease, positive = increase), % at 10 µM | 2,400 compounds, 69% hits | AID 488927;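 active = membrane potential signal moved up or down beyond 5 SD of buffer control wells, in both duplicate plates, actives on both sides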;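 also: plate controls were assay buffer wells for no effect and DAMGO maximal-effect wells for full effect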
TRPC4/MOR inh 2 = second check of whether TRPC6 modulators also affect mouse TRPC4. shares compounds with TRPC6 inhibitor. HEK293 TRPC4/mu-opioid, membrane potential dye fluorescence; stimulated with maximal-effect DAMGO. inhibition, % at 10 µM. 2,400 compounds, 55% hits;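 active = drop in membrane potential signal beyond 5 SD of the control wells in both duplicate plates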;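 also: TRPC4 counter screen for TRPC6 hits run under conditions tuned for TRPC6 not TRPC4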
TRPC6 inh conf = mouse TRPC6 inhibitor confirmation; shares compounds with TRPC6 inhibitor; HEK293-TRPC6, membrane potential dye, ACh-evoked depolarization; inhibition, % at 10 µM; 3,300 compounds, 43% hits; AID 488960;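 active = fluorescence ratio falls more than 5 SD below the full-stimulation control mean, in both duplicate runs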;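 also: integrated fluorescence ratio of peak minus minimum over baseline after agonist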
TRPC6 act conf = mouse TRPC6 activator confirmation; 2,800 compounds, 11% hits; AID 488961; activation, % at 10 µM; HEK293-TRPC6 membrane potential dye fluorescence, FDSS; shares compounds with TRPC6 inhibitor;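 active = ratio signal rise beyond 5 SD above unstimulated control wells' mean, seen in both duplicate runs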;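 also: plate controls were buffer EC0 wells for no effect and acetylcholine ECmax response for full effect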
* marks the source's active call; other numbers are inactive results; i = inactive; nt = no result given; + = active, no number.

SMILES	TRPC4 act	TRPC6 act	TRPC6 inhibitor	TRPC4 block	TRPC4 PAM	HEK293 MPD ctr-2	HEK293 MPD ctr 2-2	TRPC4/MOR mod	TRPC4/MOR inh 2	TRPC6 inh conf	TRPC6 act conf	others
Cc1ccc(-c2noc(CCC(=O)N3CCCc4ccccc43)n2)cc1	i	i	-6.4*	i	i	104%*	i	12%*	i	66%*	nt
O=C(Nc1ccc(S(=O)(=O)Nc2ncccn2)cc1)c1ccc(Br)s1	i	i	i	i	i	nt	nt	nt	nt	nt	nt
COCCCN(C(=O)c1ccccc1F)c1nc(-c2ccc(OC)cc2)cs1	i	i	i	i	i	nt	nt	nt	nt	nt	nt
O=C(c1cccc(F)c1)N1CCN(c2cccc(C(F)(F)F)c2)CC1	i	i	-6*	i	i	i	i	16%*	i	77%*	nt
NC(=S)NC1CC2C=CC1C2 (centres undefined)	i	i	i	i	i	nt	nt	nt	nt	nt	nt
COc1cc(/C=C2/SC(=S)N(Cc3ccccc3)C2=O)cc(Cl)c1O	174*	76*	i	i	37*	+	i	520%*	i	i	555%*
COc1cc(-c2nc3ccc(C)cn3c2Nc2ccc3c(c2)OCCO3)ccc1O	i	i	-8.4*	i	i	nt	nt	nt	nt	i	i	TRPC4 sel inh 2=54%*;TRPC4 spec=-11%*;HEK293 MPD ctr 2-1=i;HEK293 MPD ctr-1=-322%*
COc1ccc(N(CC(C)C)S(=O)(=O)c2nnc(NC(=O)CC(C)C)s2)cc1	i	i	i	i	i	nt	nt	nt	nt	nt	nt
COc1ccc(C(=O)c2coc3ccc(O)c(CN4CCCCC4)c23)cc1	i	i	-8.8*	i	i	nt	nt	nt	nt	i	i	TRPC4 sel inh 2=40%*;TRPC4 spec=i;HEK293 MPD ctr 2-1=i;HEK293 MPD ctr-1=1.5%*
Cc1ccc(C(=O)N2CCCCC2C(=O)O)o1 (centres undefined)	i	i	i	i	i	nt	nt	nt	nt	nt	nt
CCNC(=O)C1(c2ccccc2)CCCC1	i	i	i	i	i	nt	nt	nt	nt	nt	nt
NCCCCCc1nnc(SC/C=C/c2ccccc2)o1	i	i	-5.5*	i	i	102%*	i	18%*	i	i	nt
Cc1c(NC(=O)C2(c3ccccc3)CCOCC2)c(=O)n(-c2ccccc2)n1C	i	i	i	i	i	nt	nt	nt	nt	nt	nt
CC1(C)c2[nH]c3ccccc3c2C[C@H]2C(=O)N(Cc3ccc(F)cc3)C(=O)N21	i	i	-5.5*	i	i	i	i	-9.0%*	i	i	i
CC(C)c1[nH]nc2c1C(Cc1ccccc1)C(C#N)=C(N)O2 (centres undefined)	i	i	-6.4*	i	i	i	i	i	i	i	i
CC(=O)N1CCN(Cc2nc(C(c3ccccc3)c3ccccc3)no2)CC1	i	i	i	i	i	nt	nt	nt	nt	nt	nt
O=C(Oc1ccc(F)c(F)c1)c1ccc2c(=O)n3c(nc2c1)CCC3	i	i	-5.1*	i	i	i	i	i	i	i	i
O=C(Nc1scc(-c2ccc(Br)cc2)c1C(=O)O)c1ccccc1F	i	i	-5.3*	i	i	i	i	i	40%*	54%*	i
COCCNCC(=O)N1c2ccccc2Sc2ccccc21	i	i	i	i	i	nt	nt	nt	nt	nt	nt
CCN(CC)CCN(C(=O)c1ccc2c(c1)OCCO2)c1nc2cc3c(cc2s1)OCO3	i	i	-5.8*	i	i	i	i	-23%*	84%*	50%*	i
CN1CCc2c(sc3nc(NCCO)n(-c4cccc(Cl)c4)c(=O)c23)C1	i	i	i	i	i	nt	nt	nt	nt	nt	nt
CCN(CC)c1ccc(/C=N/Nc2nc3ccccc3[nH]2)c(O)c1	i	i	-5.9*	i	i	i	i	-29%*	71%*	i	i
COc1ccccc1NC(=O)CCc1nnc2ccc(NCc3ccco3)nn12	i	i	i	i	i	nt	nt	nt	nt	nt	nt
CN1Cc2c(N3CCOCC3)nc3sc(C(=O)c4ccc(Br)cc4)c(N)c3c2CC1(C)C	i	i	-7.2*	i	i	nt	nt	nt	nt	i	i	TRPC4 sel inh 2=i;TRPC4 spec=-11%*;HEK293 MPD ctr 2-1=i;HEK293 MPD ctr-1=-161%*
O=C(NCc1ccc(F)cc1)c1cccnc1C(=O)O	i	i	i	i	i	nt	nt	nt	nt	nt	nt
COc1ccc2c(c1)c1c3n2CCN(C)C3=NCC1	i	i	-13*	i	i	-290%*	90%*	-44%*	46%*	58%*	i
CC1=CC2=NC(=O)/C(=C\c3cc(C)n(-c4cccc(Cl)c4)c3C)C(=N)N2O1	i	i	i	i	i	nt	nt	nt	nt	nt	nt
